Laboratory results as given in ChEMBL document CHEMBL3259782, “Synthesis and biological evaluation of chalcones as potential antileishmanial agents” (Eur J Med Chem, 2014).

Assays:
Leishmania donovani [1] = assay: Antiamastigote activity against amastigote stage of Leishmania donovani MHOM/IN/80/Dd8 expressing luciferase firefly reporter gene infected in mouse J774A1 cells after 72 hrs by luminescence assay; type: functional, organism-based; conditions: MHOM/IN/80/Dd8, J774.A1, 72 h
In short: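 J-774A.1 macrophages were seeded at 4 x 10^4/mL in RPMI-1640 with 10% heat-inactivated FCS at 37 °C, 5% CO2. After 24 h they were infected with stationary-phase luciferase-expressing promastigotes at 4 x 10^5/mL. Uninternalized parasites were washed off after 24 h. Compounds were tested at 7 dilutions from 40 µM for 72 h. Luminescence was read with Steady Glo. IC50 came from four-parameter Hill fitting, averaged over at least duplicates.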

Leishmania donovani [2] = assay: Antipromastigote activity against Leishmania donovani MHOM/IN/80/Dd8 expressing luciferase firefly reporter gene at 25 uM after 96 hrs by luminescence assay; conditions: MHOM/IN/80/Dd8, 96 h
[3] = Cytotoxicity against African green monkey Vero cells assessed as cell viability after 72 hrs by MTT assay; type: cell-based; conditions: chlorocebus sabaeus
In short: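 Vero cells at 1 x 10^5/mL were exposed to 7 concentrations from 400 µM at 37 °C in CO2 for 72 h. MTT (5 mg/mL in PBS) was then added for 2 h at 37°C. Formazan was dissolved in DMSO and absorbance read at 540 nm. CC50 was estimated and averaged over at least duplicates.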

[4] = (§1) Selectivity index, ratio of CC50 for African green monkey Vero cells to IC50 for promastigote stage of Leishmania donovani MHOM/IN/80/Dd8; type: functional; conditions: in the assay text read “amastigote stage” for “promastigote stage”
In short: (§2)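 SI was calculated as Vero CC50 (MTT, 72 h) divided by IC50 against intracellular amastigotes in J-774A.1 cells (luciferase luminescence, 72 h).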

Leishmania donovani [5] = assay: Antileishmanial activity against Leishmania donovani MHOM/IN/80/Dd8 infected in golden hamster assessed as inhibition of amastigotes multiplication at 50 mg/kg, ip for 10 days treatment started 15 days after infection measured on day 7; type: functional; conditions: MHOM/IN/80/Dd8, ip, route intraperitoneal
In short: (§3)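 Golden hamsters of both sexes were infected intracardially with 1 x 10^7 amastigotes. A pre-treatment splenic biopsy was taken after 15 days, and only animals with +1 grade infection (5-10 amastigotes/100 spleen cell nuclei) were used, five per compound. Dosing began 2 days after that biopsy and ran on consecutive days. Splenic biopsy on day 7 after the last dose was Giemsa-stained. PI = 100-[(ANAT x 100)/(INAT x TIUC)].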

Leishmania donovani [6] = assay: Antileishmanial activity against Leishmania donovani MHOM/IN/80/Dd8 infected in golden hamster assessed as inhibition of amastigotes multiplication at 100 mg/kg, ip for 5 days treatment started 15 days after infection measured on day 7; type: functional; conditions: MHOM/IN/80/Dd8, ip, route intraperitoneal; in short: as §3
Leishmania donovani [7] = assay: Antileishmanial activity against Leishmania donovani MHOM/IN/80/Dd8 infected in golden hamster assessed as inhibition of amastigotes multiplication at 30 mg/kg, po for 5 days treatment started 15 days after infection measured on day 7; type: functional; in short: as §3
Leishmania donovani [8] = assay: Antileishmanial activity against Leishmania donovani MHOM/IN/80/Dd8 infected in golden hamster assessed as inhibition of amastigotes multiplication at 50 mg/kg, ip for 5 days treatment started 15 days after infection measured on day 7; type: functional; conditions: MHOM/IN/80/Dd8, ip, route intraperitoneal; in short: as §3
Vero = assay: as §1; type: functional; conditions: in the assay text read “amastigote stage” for “promastigote stage”; in short: as §2
Leishmania donovani [9] = assay: Antileishmanial activity against Leishmania donovani MHOM/IN/80/Dd8 infected in golden hamster assessed as inhibition of amastigotes multiplication at 40 mg/kg, ip for 5 days treatment started 15 days after infection measured on day 7; type: functional, organism-based; design: dose 40 mg/kg; in short: as §3

| Molecule | IC50 (Leishmania donovani [1]) | inhibition at 25 µM (Leishmania donovani [2]) | CC50 at 72 h [3] | Ratio CC50/IC50 [4] | also measured |
| --- | --- | --- | --- | --- | --- |
| CC1(C)C=Cc2c(ccc(C(=O)/C=C/c3ccc4ccoc4c3)c2O)O1 | > 20 µM | 91.2% | – | – | – |
| CCOc1ccc(/C=C/C(=O)c2ccc3c(c2O)C=CC(C)(C)O3)cc1 | 5.1 µM | 88.9% | 215 µM | 42.1 | – |
| CCOc1ccc(/C=C/C(=O)c2ccc(OCCN3CCCCC3)cc2)cc1 | > 20 µM | 99.9% | – | – | – |
| CC1(C)C=Cc2c(ccc(C(=O)/C=C/c3cc(C=O)ccc3O)c2O)O1 | > 20 µM | 94.5% | – | – | – |
| CC(C)=CCC/C(C)=C/COc1ccc(C(=O)/C=C/c2ccc(OCCN3CCCC3)cc2)cc1 | – | 100% | – | – | – |
| CC1(C)C=Cc2c(ccc(C(=O)/C=C/c3ccc(Cl)c(Cl)c3)c2O)O1 | 13.9 µM | 99.9% | 142 µM | 10.2 | – |
| COc1ccc(/C=C/C(=O)c2ccc(OC/C=C(\C)CCC=C(C)C)cc2)cc1 | 3.1 µM | 93% | 146 µM | 47.2 | inhibition in vivo at 50 mg/kg (Leishmania donovani [5]): 83.3%; inhibition in vivo at 100 mg/kg (Leishmania donovani [6]): 75.9% |
| CCCCCCCCCCCCCCCCOP(=O)([O-])OCC[N+](C)(C)C [MILTEFOSINE] | – | 100% | – | 6.2 | inhibition in vivo at 30 mg/kg (Leishmania donovani [7]): 98.5% |
| CC(=O)Nc1ccc(/C=C/C(=O)c2ccc3c(c2O)C=CC(C)(C)O3)cc1 | 6.1 µM | 98.7% | 278 µM | 45.6 | – |
| CN(C)c1ccc(/C=C/C(=O)c2ccc3c(c2O)C=CC(C)(C)O3)cc1 | 19.8 µM | 97.1% | > 400 µM | >20.2 | – |
| CC1(C)C=Cc2c(ccc(C(=O)/C=C/c3ccc(F)c(F)c3)c2O)O1 | 17 µM | 99.9% | 146 µM | 8.6 | – |
| CCOc1cc(/C=C/C(=O)c2ccc3c(c2O)C=CC(C)(C)O3)ccc1F | 12.1 µM | 99.9% | 185 µM | 15.3 | – |
| CC1(C)C=Cc2c(ccc(C(=O)/C=C/c3ccc([N+](=O)[O-])cc3)c2O)O1 | 5.2 µM | 97.4% | 106 µM | 20.4 | – |
| CC1(C)C=Cc2c(ccc(C(=O)/C=C/c3ccc(C#N)cc3)c2O)O1 | 8.2 µM | 99.6% | 80.2 µM | 9.8 | – |
| CC1(C)C=Cc2c(ccc(C(=O)/C=C/c3ccc(F)cc3)c2O)O1 | 16.7 µM | 99% | 158 µM | 9.5 | – |
| CC1(C)C=Cc2c(ccc(C(=O)/C=C/c3ccccn3)c2O)O1 | 2 µM | 99.9% | 20.5 µM | 10.2 | – |
| CC1(C)C=Cc2c(ccc(C(=O)/C=C/c3ccc(OCCN4CCCCC4)cc3)c2O)O1 | 17.7 µM | 100% | > 400 µM | >22.6 | – |
| CC1(C)C=Cc2c(ccc(C(=O)/C=C/c3cnc4ccccc4c3)c2O)O1 | – | 62.2% | – | – | – |
| CC(C)=CCC/C(C)=C/CC/C(C)=C/COc1ccc(C(=O)/C=C/c2ccc(N(C)C)cc2)cc1 | > 20 µM | 76.1% | – | – | – |

| Molecule | IC50 (Leishmania donovani [1]) | inhibition at 25 µM (Leishmania donovani [2]) | CC50 at 72 h [3] | Ratio CC50/IC50 [4] | also measured |
| --- | --- | --- | --- | --- | --- |
| CCN(CC)CCOc1ccc(/C=C/C(=O)c2ccc3c(c2OCCN(CC)CC)C=CC(C)(C)O3)cc1 | 2 µM | 100% | 325 µM | 162.5 | inhibition in vivo at 50 mg/kg (Leishmania donovani [8]): 48.5% |
| CC1(C)C=Cc2c(ccc(C(=O)/C=C/c3ccc(OCCN4CCCC4)cc3)c2O)O1 | > 20 µM | 100% | – | – | – |
| CC1(C)C=Cc2c(ccc(C(=O)/C=C/c3ccc(OCCN4CCCCC4)cc3)c2OCCN2CCCCC2)O1 | 2.8 µM | 100% | 86.5 µM | 30.9 | – |
| sodium stibogluconate | – | – | – | – | Ratio CC50/IC50 (Vero): > 8; inhibition (Leishmania donovani [9]): 89.5% |
| CN(C)c1ccc(/C=C/C(=O)c2ccc(OCCN3CCCCC3)cc2)cc1 | 9.3 µM | 99.9% | 251 µM | 27 | – |
| CC1(C)C=Cc2c(ccc(C(=O)/C=C/c3cc4ccccc4nc3Cl)c2O)O1 | 12.1 µM | 100% | 257 µM | 21.2 | – |
| CC1(C)C=Cc2c(ccc(C(=O)/C=C/c3ccc(Cl)cc3Cl)c2O)O1 | 9.7 µM | 99.9% | 131 µM | 13.5 | – |
| CC1(C)C=Cc2c(ccc(C(=O)/C=C/c3ccc(Br)cc3)c2O)O1 | > 20 µM | 100% | – | – | – |
| CCN(CC)CCOc1ccc(/C=C/C(=O)c2ccc3c(c2O)C=CC(C)(C)O3)cc1 | 14.9 µM | 100% | 341 µM | 22.9 | – |
| CC1(C)C=Cc2c(ccc(C(=O)/C=C/c3ccc(O)cc3)c2O)O1 | > 20 µM | 70.2% | – | – | – |
| O=C(/C=C/c1ccc(OCCN2CCCCC2)cc1)c1ccc(OCCN2CCCCC2)cc1 | > 20 µM | 99.9% | – | – | – |
| CC1(C)C=Cc2c(ccc(C(=O)/C=C/c3ccc(Cl)cc3)c2O)O1 | 17.9 µM | 99.9% | 92.2 µM | 5.1 | – |
| CC(C)=CCOc1ccc(C(=O)/C=C/c2ccc(N(C)C)cc2)cc1 | 4.1 µM | 84.2% | > 400 µM | >97.6 | – |
| CC1(C)C=Cc2c(ccc(C(=O)/C=C/c3ccc(OCCN4CCCC4)cc3)c2OCCN2CCCC2)O1 | 2.5 µM | 99.9% | 258 µM | 103.2 | – |
| COc1ccc(/C=C/C(=O)c2ccc3c(c2O)C=CC(C)(C)O3)cc1OC | 11.9 µM | 98.2% | 267 µM | 22.4 | – |
| CC(C)=CCC/C(C)=C/COc1ccc(C(=O)/C=C/c2ccc(O)cc2)cc1 | 9.3 µM | 95.2% | 12.9 µM | 1.4 | – |
| Cc1ccc2nc(Cl)c(/C=C/C(=O)c3ccc4c(c3O)C=CC(C)(C)O4)cc2c1 | 5.3 µM | 99.8% | 399 µM | 75.3 | – |
| CC1(C)C=Cc2c(ccc(C(=O)/C=C/c3cccnc3)c2O)O1 | 22.2 µM | 100% | 8.6 µM | 0.4 | – |
